Experimental data reported in publication PMC6138487 (British Journal of Clinical Pharmacology, 2018).
Marks after values point to notes of the source that are not given here.

Assays:
Assay type in all cases: in vivo, human
[1] = Pharmacokinetics of elobixibat; details: for C1max / t1(1/2) / C8max / t8(1/2) / C14max / t14(1/2): geometric mean (CV)
Procedure, shortened: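 Once-daily oral dosing before breakfast for 14 days. Plasma was drawn predose and at 0.5–12 h on Days –1, 1, 8 and 14, plus intermittent days to Day 21. Measured by LC–MS/MS (LLOQ 10.0 pg ml–1). Noncompartmental Cmax and AUC(0–t) on log-transformed values. Accumulation ratios were Day 8/Day 1 and Day 14/Day 1. Sex effect was expressed as back-transformed male/female LSM ratio.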

[2] = system: plasma 7α‐hydroxy‐4‐cholesten‐3‐one (C4); test: Plasma C4 level, M-test; details: Day 8 and Day 14; P < 0.001 except 2.5 mg day^–1
[3] = system: serum low‐density lipoprotein cholesterol (LDL‐C); test: Serum LDL-C level, M-test; details: Day 8 and Day 14; P < 0.001 except 2.5 mg day^–1
[4] = system: serum high‐density lipoprotein cholesterol (HDL‐C); test: Serum HDL-C level, M-test
[5] = system: plasma 7α‐hydroxy‐4‐cholesten‐3‐one (C4); test: Food effect on plasma C4, S-test; details: up to 24 h, AUEC P < 0.001
Procedure, shortened: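 Crossover single dose taken 15 min before breakfast or fasting. Plasma was sampled predose and at 0.5–12 h on Days –1, 1, 7 and 8, plus daily. C4 was measured by LC–MS/MS (LLOQ 2 ng ml–1). […] Food effect was assessed by linear mixed model (dose, food, intervention, period fixed; patient random).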

[6] = system: patients with chronic constipation; test: Bowel functions; details: for proportion of patients with first SBM within 24 h: placebo 40.0%
Procedure, shortened: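 Test compound or placebo orally once daily before breakfast for 14 days. Patients recorded the time of each BM (BM, SBM, complete SBM), Bristol Stool Form Scale, straining (five levels), completeness of evacuation and GI symptoms including discomfort (five levels). Bisacodyl suppository rescue was allowed after ≥72 h without BM with symptoms. Descriptive statistics were used.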

[7] = system: patients with chronic constipation; test: Adverse events, M-test
Procedure, shortened: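 Patients randomized 5:1 to test compound (2.5, 5, 10, 15 or 20 mg) or placebo. Oral tablet once daily before breakfast for 14 consecutive days, inpatient Day –2 to Day 21. AE type, severity and incidence were recorded with physical exams, vital signs, 12-lead ECG and laboratory tests. Proportions of patients with AEs were tabulated, and dose-dependency was tested by Cochran–Armitage trend test.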

QTcF intervals = test: ECG QTcF evaluation; details: S-test and M-test, 2.5-20 mg
Procedure, shortened: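 12-lead surface ECG in both single- and 14-day dosing tests. QT was Fridericia-corrected by experienced central-laboratory readers. ΔQTcF from baseline was calculated at each time point, and ΔΔQTcF versus placebo was estimated with 90% CI. Categorical counts: absolute QTcF >450, >480 and >500 ms; ΔQTcF >30 and >60 ms.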

[8] = Day 1, 2.5 mg once daily before breakfast
[9] = Day 1, 5 mg once daily before breakfast
[10] = Day 1, 10 mg once daily before breakfast
[11] = Day 1, 15 mg once daily before breakfast
[12] = Day 1, 20 mg once daily before breakfast
[13] = Day 8, 2.5 mg once daily before breakfast
[14] = Day 8, 5 mg once daily before breakfast
[15] = Day 8, 10 mg once daily before breakfast
[16] = Day 8, 15 mg once daily before breakfast
[17] = Day 8, 20 mg once daily before breakfast
[18] = Day 14, 2.5 mg once daily before breakfast
[19] = Day 14, 5 mg once daily before breakfast
[20] = Day 14, 10 mg once daily before breakfast
[21] = Day 14, 15 mg once daily before breakfast
[22] = Day 14, 20 mg once daily before breakfast
[23] = M-test Day 8, linear mixed effect model
[24] = M-test Day 14, linear mixed effect model
[25] = 2.5 mg once daily 14 days (group n=10)
[26] = 5 mg once daily 14 days (group n=10)
[27] = 10 mg once daily 14 days (group n=9)
[28] = 15 mg once daily 14 days (group n=10)
[29] = 20 mg once daily 14 days (group n=10)

CCCCC1(CCCC)CN(c2ccccc2)c2cc(SC)c(OCC(=O)N[C@@H](C(=O)NCC(=O)O)c3ccccc3)cc2S(=O)(=O)C1 [elobixibat]
drug accumulation on multiple administration ([1]; 5 and 15 mg day^–1 dosages (Discussion)): slight accumulation
C1max [1, 8]: 98.69 (56.9) pg ml^–1
t1(1/2) [1, 8]: 1.89 (40.9) ^a h
C1max [1, 9]: 164.83 (54.7) pg ml^–1
t1(1/2) [1, 9]: 2.41 (32.7) h
C1max [1, 10]: 284.67 (39.6) ^a pg ml^–1
t1(1/2) [1, 10]: 2.69 (30.7) ^a h
C1max [1, 11]: 468.71 (63.7) pg ml^–1
t1(1/2) [1, 11]: 3.28 (75.7) h
C1max [1, 12]: 932.04 (76.3) pg ml^–1
t1(1/2) [1, 12]: 3.14 (62.4) h
C8max [1, 13]: 99.39 (63.6) pg ml^–1
t8(1/2) [1, 13]: 2.42 (31.2) h
C8max [1, 14]: 139.45 (50.7) pg ml^–1
t8(1/2) [1, 14]: 3.29 (68.9) h
C8max [1, 15]: 283.84 (17.9) pg ml^–1
t8(1/2) [1, 15]: 4.96 (64.1) h
C8max [1, 16]: 388.55 (82.0) pg ml^–1
t8(1/2) [1, 16]: 4.62 (58.2) h
C8max [1, 17]: 581.32 (53.6) pg ml^–1
t8(1/2) [1, 17]: 5.16 (45.2) h
C14max [1, 18]: 82.66 (50.4) pg ml^–1
t14(1/2) [1, 18]: 2.34 (50.8) ^a h
C14max [1, 19]: 165.57 (35.0) pg ml^–1
t14(1/2) [1, 19]: 3.73 (61.0) h
C14max [1, 20]: 236.11 (34.4) pg ml^–1
t14(1/2) [1, 20]: 6.19 (146.0) h
C14max [1, 21]: 383.19 (73.5) pg ml^–1
t14(1/2) [1, 21]: 5.68 (74.9) h
C14max [1, 22]: 953.18 (53.6) pg ml^–1
t14(1/2) [1, 22]: 7.23 (37.5) h
AUC8(0–t), back transformed LSM ratio male/female [1, 23]: 0.9947
C8max, back transformed LSM ratio male/female [1, 23]: 0.8416
AUC14(0–t), back transformed LSM ratio male/female [1, 24]: 0.9863
C14max, back transformed LSM ratio male/female [1, 24]: 0.9675
drug accumulation from Cmax (Rac) ([1]; all dosage groups, 90% CIs of Rac included 1.000): No drug accumulation
time to steady state of plasma concentration ([1]; multiple administration once daily): ≤ 8 days
C4 AUEC relative to placebo (ANCOVA) [2]: significantly greater
LDL‐C AUEC compared to placebo (ANCOVA) [3]: significantly greater reductions
HDL‐C levels, trend [4]: no clear trend
C4 Emax and AUEC, breakfast regimen compared with no‐breakfast regimen [5]: significantly greater elevations
proportion of patients with first SBM within 24 h ([6]; 2.5 mg day^–1 (10/10)): 100%
proportion of patients with first SBM within 24 h ([6]; 5 mg day^–1 (10/10)): 100%
proportion of patients with first SBM within 24 h ([6]; 10 mg day^–1 (9/9)): 100%
proportion of patients with first SBM within 24 h ([6]; 15 mg day^–1 (8/9)): 88.9%
proportion of patients with first SBM within 24 h ([6]; 20 mg day^–1 (10/10)): 100%
patients reporting worse abdominal discomfort ([6]; 20 mg day^–1 group): 40%
patients reporting improvement of abdominal discomfort ([6]; 5 and 10 mg day^–1 groups): Nearly half
time to the first SBM compared with placebo ([6]; M-test): evidently shorter
changes in SBM frequency from baseline (Week –1) ([6]; M-test Weeks 1 and 2): dose‐dependent increases
AEs associated with gastrointestinal disorders, % of patients [7, 25]: (80.0) %
AEs associated with gastrointestinal disorders, n of patients [7, 25]: 8
Any AEs, % of patients [7, 25]: (80.0) %
Any AEs, n of patients [7, 25]: 8
abdominal distention, % of patients [7, 25]: (30.0) %
abdominal distention, n of patients [7, 25]: 3
abdominal pain lower, % of patients [7, 25]: (40.0) %
abdominal pain lower, n of patients [7, 25]: 4
abdominal pain upper, n of patients [7, 25]: 0
diarrhoea, % of patients [7, 25]: (10.0) %
diarrhoea, n of patients [7, 25]: 1
AEs associated with gastrointestinal disorders, % of patients [7, 26]: (80.0) %
AEs associated with gastrointestinal disorders, n of patients [7, 26]: 8
Any AEs, % of patients [7, 26]: (90.0) %
Any AEs, n of patients [7, 26]: 9
abdominal distention, % of patients [7, 26]: (30.0) %
abdominal distention, n of patients [7, 26]: 3
abdominal pain lower, % of patients [7, 26]: (30.0) %
abdominal pain lower, n of patients [7, 26]: 3
abdominal pain upper, % of patients [7, 26]: (20.0) %
abdominal pain upper, n of patients [7, 26]: 2
diarrhoea, % of patients [7, 26]: (40.0) %
diarrhoea, n of patients [7, 26]: 4
AEs associated with gastrointestinal disorders, % of patients [7, 27]: (77.8) %
AEs associated with gastrointestinal disorders, n of patients [7, 27]: 7
Any AEs, % of patients [7, 27]: (100.0) %
Any AEs, n of patients [7, 27]: 9
abdominal distention, % of patients [7, 27]: (22.2) %
abdominal distention, n of patients [7, 27]: 2
abdominal pain lower, % of patients [7, 27]: (33.3) %
abdominal pain lower, n of patients [7, 27]: 3
abdominal pain upper, % of patients [7, 27]: (22.2) %
abdominal pain upper, n of patients [7, 27]: 2
diarrhoea, % of patients [7, 27]: (44.4) %
diarrhoea, n of patients [7, 27]: 4
AEs associated with gastrointestinal disorders, % of patients [7, 28]: (70.0) %
AEs associated with gastrointestinal disorders, n of patients [7, 28]: 7
Any AEs, % of patients [7, 28]: (90.0) %
Any AEs, n of patients [7, 28]: 9
abdominal distention, % of patients [7, 28]: (40.0) %
abdominal distention, n of patients [7, 28]: 4
abdominal pain lower, % of patients [7, 28]: (40.0) %
abdominal pain lower, n of patients [7, 28]: 4
abdominal pain upper, n of patients [7, 28]: 0
diarrhoea, % of patients [7, 28]: (40.0) %
diarrhoea, n of patients [7, 28]: 4
AEs associated with gastrointestinal disorders, % of patients [7, 29]: (90.0) %
AEs associated with gastrointestinal disorders, n of patients [7, 29]: 9
Any AEs, % of patients [7, 29]: (90.0) %
Any AEs, n of patients [7, 29]: 9
abdominal distention, % of patients [7, 29]: (60.0) %
abdominal distention, n of patients [7, 29]: 6
abdominal pain lower, % of patients [7, 29]: (50.0) %
abdominal pain lower, n of patients [7, 29]: 5
abdominal pain upper, % of patients [7, 29]: (20.0) %
abdominal pain upper, n of patients [7, 29]: 2
diarrhoea, % of patients [7, 29]: (80.0) %
diarrhoea, n of patients [7, 29]: 8
safety and tolerability ([7]; once‐daily administration, female and male patients): safe and tolerated up to 20 mg
QTcF prolongation (>450 ms), categorical analysis (QTcF intervals): no QTcF prolongation
